Test results: ChEMBL document CHEMBL1828610, “Novel peptide-specific quantitative structure-activity relationship (QSAR) analysis applied to collagen IV peptides with antiangiogenic activity” (2011)
Activity calls are given as the source filed them. No cut-off for these calls is given here. Square brackets hold non-standard residues; d marks the D form. Peptide text beside a SMILES is read from it. Abu = CC[C@H](N)C(=O)O

Tests used:
HUVEC [1] = test: Antiangiogenic activity in human HUVEC cells assessed as inhibition of cell proliferation at 100 uM after 72 hrs by WST-1-based colorimetric assay; format: functional
Outline: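 HUVEC (passages 2–7) plated at 2000 cells/well, peptide 100 μM added in fully supplemented medium to adherent cells for 72 hours; WST-1 then applied in serum-free medium for four hours and absorbance read at 450 nm. Two biological replicates, each mean of three technical replicates; percent inhibition relative to vehicle control.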

HUVEC [2] = test: Antiangiogenic activity in human HUVEC cells assessed as inhibition of cell migration at 50 uM; format: functional
Outline: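 Real-time impedance migration: upper chamber coated with fibronectin (20μg/ml), 45,000 HUVEC/well (passages 2–7) added with or without peptide at 50 μM; fully supplemented medium below as chemoattractant; migration read as cell index from sensors under porous membrane. Duplicate experiments, each averaging three same-plate replicates; percent inhibition versus vehicle control.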

HUVEC [3] = test: Antiangiogenic activity in human HUVEC cells assessed as inhibition of cell adhesion at 100 uM upto 3 hrs by migration assay; format: functional
Outline: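 HUVEC (passages 2–7, EGM-2, 37°C, 5% CO2) seeded at 25,000 cells/well in single-compartment impedance E-plates with or without peptide at 100 μM; adhesion tracked as change in cell index amplitude over 3 hours. Two biological replicates, each the mean of three same-plate technical replicates; expressed as percent inhibition relative to vehicle control.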

HUVEC [4] = test: Antiangiogenic activity in human HUVEC cells assessed as inhibition of tube structure formation at 100 uM relative to control; format: functional, cell-based
Outline: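 Wells coated with reduced growth factor basement membrane matrix, gelled 30 minutes at 37 °C; HUVEC seeded on gel at 15,000 cells/well with or without peptide (100 μM), control receiving equal DMSO vehicle. Incubated overnight at 37 °C, 5% CO2; tube structures imaged by camera on inverted microscope.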

CC[C@H](C)[C@H](NC(=O)[C@H](CC(N)=O)NC(=O)[C@@H](NC(=O)[C@H](Cc1ccccc1)NC(=O)[C@H](C)NC(=O)[C@H](Cc1ccccc1)NC(=O)[C@@H]1CCCN1C(=O)[C@H](CCSC)NC(=O)[C@@H](NC(=O)[C@H](CO)NC(=O)[C@H](Cc1ccccc1)NC(=O)[C@H](CCCNC(=N)N)NC(=O)[C@H](CCCNC(=N)N)NC(=O)[C@@H](N)CC(C)C)[C@@H](C)O)[C@@H](C)CC)C(=O)N[C@@H](CC(N)=O)C(=O)N[C@@H](CC(N)=O)C(=O)N[C@H](C(=O)N[C@H](C(=O)N[C@@H](CC(N)=O)C(=O)N[C@@H](Cc1ccccc1)C(=O)O)[C@@H](C)CC)C(C)C
inhibition at 100 µM (HUVEC [1]): 46.6%
inhibition at 50 µM (HUVEC [2]): 69.3%
inhibition at 100 µM (HUVEC [3]): 94.8%
inhibition (HUVEC [4]): Active

CC[C@H](NC(=O)[C@H](Cc1ccccc1)NC(=O)[C@H](CCSC)NC(=O)[C@@H](N)Cc1ccccc1)C(=O)N[C@@H](CC(N)=O)C(=O)N[C@H](C(=O)N[C@@H](CC(N)=O)C(=O)N[C@@H](CC(N)=O)C(=O)N[C@H](C(=O)N[C@@H](CC)C(=O)N[C@@H](CC(N)=O)C(=O)N[C@@H](Cc1ccccc1)C(=O)O)C(C)C)[C@@H](C)CC (H-FMF[Abu]NINNV[Abu]NF-OH)
inhibition at 100 µM (HUVEC [1]): 28.3%
inhibition at 50 µM (HUVEC [2]): -16.6%
inhibition at 100 µM (HUVEC [3]): 66.2%

CC[C@H](NC(=O)[C@@H](N)Cc1ccccc1)C(=O)N[C@@H](CC(N)=O)C(=O)N[C@H](C(=O)N[C@@H](CC(N)=O)C(=O)O)[C@@H](C)CC (H-F[Abu]NIN-OH)
inhibition at 100 µM (HUVEC [1]): 8.17%
inhibition at 50 µM (HUVEC [2]): -23.7%
inhibition at 100 µM (HUVEC [3]): 3.45%

CC[C@H](NC(=O)[C@@H](NC(=O)[C@H](CC(N)=O)NC(=O)[C@H](CC(N)=O)NC(=O)[C@@H](NC(=O)[C@H](CC(N)=O)NC(=O)[C@H](CC)NC(=O)[C@@H](N)Cc1ccccc1)[C@@H](C)CC)C(C)C)C(=O)N[C@@H](CC(N)=O)C(=O)O (H-F[Abu]NINNV[Abu]N-OH)
inhibition at 100 µM (HUVEC [1]): 20.6%
inhibition at 50 µM (HUVEC [2]): 40.4%
inhibition at 100 µM (HUVEC [3]): 77.5%

CC[C@H](NC(=O)[C@H](Cc1ccccc1)NC(=O)[C@H](CCSC)NC(=O)[C@H](C)NC(=O)[C@@H]1CCCN1C(=O)[C@H](CCSC)NC(=O)[C@@H](NC(=O)[C@H](CO)NC(=O)[C@H](Cc1ccccc1)NC(=O)[C@H](CCCNC(=N)N)NC(=O)[C@H](CCCNC(=N)N)NC(=O)[C@@H](N)CC(C)C)[C@@H](C)O)C(=O)N[C@@H](CC(N)=O)C(=O)N[C@H](C(=O)N[C@@H](CC(N)=O)C(=O)N[C@@H](CC(N)=O)C(=O)N[C@H](C(=O)N[C@@H](CC)C(=O)N[C@@H](CC(N)=O)C(=O)N[C@@H](Cc1ccccc1)C(=O)O)C(C)C)[C@@H](C)CC (H-LRRFSTMPAMF[Abu]NINNV[Abu]NF-OH)
inhibition at 100 µM (HUVEC [1]): 65.4%
inhibition at 50 µM (HUVEC [2]): 99.8%
inhibition at 100 µM (HUVEC [3]): 95.6%

CC[C@H](NC(=O)[C@H](Cc1ccccc1)NC(=O)[C@H](C)NC(=O)[C@H](Cc1ccccc1)NC(=O)[C@@H]1CCCN1C(=O)[C@H](CCSC)NC(=O)[C@@H](NC(=O)[C@H](CO)NC(=O)[C@H](Cc1ccccc1)NC(=O)[C@H](CCCNC(=N)N)NC(=O)[C@H](CCCNC(=N)N)NC(=O)[C@@H](N)CC(C)C)[C@@H](C)O)C(=O)N[C@@H](CC(N)=O)C(=O)N[C@H](C(=O)N[C@@H](CC(N)=O)C(=O)N[C@@H](CC(N)=O)C(=O)N[C@H](C(=O)N[C@@H](CC)C(=O)N[C@@H](CC(N)=O)C(=O)N[C@@H](Cc1ccccc1)C(=O)O)C(C)C)[C@@H](C)CC (H-LRRFSTMPFAF[Abu]NINNV[Abu]NF-OH)
inhibition at 100 µM (HUVEC [1]): 63.6%
inhibition at 50 µM (HUVEC [2]): 99.6%
inhibition at 100 µM (HUVEC [3]): 98.3%

CC[C@H](NC(=O)[C@H](C)NC(=O)[C@H](CCSC)NC(=O)[C@H](Cc1ccccc1)NC(=O)[C@@H]1CCCN1C(=O)[C@H](CCSC)NC(=O)[C@@H](NC(=O)[C@H](CO)NC(=O)[C@H](Cc1ccccc1)NC(=O)[C@H](CCCNC(=N)N)NC(=O)[C@H](CCCNC(=N)N)NC(=O)[C@@H](N)CC(C)C)[C@@H](C)O)C(=O)N[C@@H](CC(N)=O)C(=O)N[C@H](C(=O)N[C@@H](CC(N)=O)C(=O)N[C@@H](CC(N)=O)C(=O)N[C@H](C(=O)N[C@@H](CC)C(=O)N[C@@H](CC(N)=O)C(=O)N[C@@H](Cc1ccccc1)C(=O)O)C(C)C)[C@@H](C)CC (H-LRRFSTMPFMA[Abu]NINNV[Abu]NF-OH)
inhibition at 100 µM (HUVEC [1]): 65.1%
inhibition at 50 µM (HUVEC [2]): 99.6%
inhibition at 100 µM (HUVEC [3]): 99.3%

CC[C@H](C)[C@H](NC(=O)[C@H](CC(N)=O)NC(=O)[C@H](CS)NC(=O)[C@H](Cc1ccccc1)NC(=O)[C@H](CCSC)NC(=O)[C@H](Cc1ccccc1)NC(=O)[C@@H]1CCCN1C(=O)[C@H](CCSC)NC(=O)[C@@H](NC(=O)[C@H](CO)NC(=O)[C@H](Cc1ccccc1)NC(=O)[C@H](CCCNC(=N)N)NC(=O)[C@H](CCCNC(=N)N)NC(=O)[C@@H](N)CC(C)C)[C@@H](C)O)C(=O)N[C@@H](CC(N)=O)C(=O)N[C@@H](CC(N)=O)C(=O)N[C@H](C(=O)N[C@@H](CS)C(=O)N[C@@H](CC(N)=O)C(=O)N[C@@H](Cc1ccccc1)C(=O)O)C(C)C (H-LRRFSTMPFMFCNINNVCNF-OH)
inhibition at 100 µM (HUVEC [1]): 67.5%
inhibition at 50 µM (HUVEC [2]): 91%
inhibition at 100 µM (HUVEC [3]): 96.2%

CC[C@H](NC(=O)[C@H](Cc1ccccc1)NC(=O)[C@H](CCSC)NC(=O)[C@H](Cc1ccccc1)NC(=O)[C@@H]1CCCN1C(=O)[C@H](CCSC)NC(=O)[C@@H](NC(=O)[C@H](CO)NC(=O)[C@H](Cc1ccccc1)NC(=O)[C@H](CCCNC(=N)N)NC(=O)[C@H](CCCNC(=N)N)NC(=O)[C@@H](N)CC(C)C)[C@@H](C)O)C(=O)N[C@@H](CC(N)=O)C(=O)N[C@H](C(=O)N[C@@H](CC(N)=O)C(=O)N[C@@H](CC(N)=O)C(=O)N[C@H](C(=O)N[C@@H](CC)C(=O)N[C@@H](CC(N)=O)C(=O)N[C@@H](Cc1ccccc1)C(=O)O)C(C)C)[C@@H](C)CC (H-LRRFSTMPFMF[Abu]NINNV[Abu]NF-OH)
inhibition at 100 µM (HUVEC [1]): 69.7%
inhibition at 50 µM (HUVEC [2]): 97%
inhibition at 100 µM (HUVEC [3]): 98.5%

CC[C@H](NC(=O)[C@@H](NC(=O)[C@H](CC(N)=O)NC(=O)[C@H](CC(N)=O)NC(=O)[C@@H](NC(=O)[C@@H](N)CC(N)=O)[C@@H](C)CC)C(C)C)C(=O)N[C@@H](CC(N)=O)C(=O)N[C@@H](Cc1ccccc1)C(=O)O (H-NINNV[Abu]NF-OH)
inhibition at 100 µM (HUVEC [1]): 24.2%
inhibition at 50 µM (HUVEC [2]): 31.6%
inhibition at 100 µM (HUVEC [3]): 70.8%

CC[C@H](NC(=O)[C@H](Cc1ccccc1)NC(=O)[C@H](CCSC)NC(=O)[C@H](Cc1ccccc1)NC(=O)[C@@H]1CCCN1C(=O)[C@H](CCSC)NC(=O)[C@@H](NC(=O)[C@@H](N)CO)[C@@H](C)O)C(=O)N[C@@H](CC(N)=O)C(=O)N[C@H](C(=O)N[C@@H](CC(N)=O)C(=O)N[C@@H](CC(N)=O)C(=O)N[C@H](C(=O)N[C@@H](CC)C(=O)N[C@@H](CC(N)=O)C(=O)N[C@@H](Cc1ccccc1)C(=O)O)C(C)C)[C@@H](C)CC (H-STMPFMF[Abu]NINNV[Abu]NF-OH)
inhibition at 100 µM (HUVEC [1]): 13.8%
inhibition at 50 µM (HUVEC [2]): -24.5%
inhibition at 100 µM (HUVEC [3]): 6.82%

H-LNRFSTMPF-OH
inhibition at 100 µM (HUVEC [1]): 6.35%
inhibition at 50 µM (HUVEC [2]): -16.1%
inhibition at 100 µM (HUVEC [3]): 0.32%

H-LRRFSTMP-OH
inhibition at 100 µM (HUVEC [1]): 7.02%
inhibition at 50 µM (HUVEC [2]): -20.1%
inhibition at 100 µM (HUVEC [3]): -0.14%
inhibition (HUVEC [4]): Active

H-LRRFSTMPFMF-OH
inhibition at 100 µM (HUVEC [1]): 2.97%
inhibition at 50 µM (HUVEC [2]): -14.2%
inhibition at 100 µM (HUVEC [3]): -2.6%

H-LRRFSTMPFMFANINNVANF-OH
inhibition at 100 µM (HUVEC [1]): 48.6%
inhibition at 50 µM (HUVEC [2]): 99.6%
inhibition at 100 µM (HUVEC [3]): 98.2%

H-LRRFSTMPFMFGNINNVGNF-OH
inhibition at 100 µM (HUVEC [1]): 25.7%
inhibition at 50 µM (HUVEC [2]): 87.9%
inhibition at 100 µM (HUVEC [3]): 97.8%

H-LRRFSTMPFMFININNVINF-OH
inhibition at 100 µM (HUVEC [1]): 73.2%
inhibition at 50 µM (HUVEC [2]): 92.9%
inhibition at 100 µM (HUVEC [3]): 98.6%

H-LRRFSTMPFMFSNINNVSNF-OH
inhibition at 100 µM (HUVEC [1]): 50.5%
inhibition at 50 µM (HUVEC [2]): 92.6%
inhibition at 100 µM (HUVEC [3]): 98%

H-LRRFSTMPFMFTNINNVTNF-OH
inhibition at 100 µM (HUVEC [1]): 59.1%
inhibition at 50 µM (HUVEC [2]): 96.1%
inhibition at 100 µM (HUVEC [3]): 98.7%

H-LRRFSTMPFMFVNINNVVNF-OH
inhibition at 100 µM (HUVEC [1]): 62.2%
inhibition at 50 µM (HUVEC [2]): 98.8%
inhibition at 100 µM (HUVEC [3]): 95.1%
inhibition (HUVEC [4]): Active
